Publication PMC7744997 (Clinical Infectious Diseases: An Official Publication of …, 2020)

Columns and labels:
[1] = Laboratory safety in RSV-infected infants; type: in vivo, human
How it was run: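 Clinical laboratory tests were run in RSV-infected infants (>1 to ≤24 months) given oral drug or placebo once daily for 7 days. Abnormalities were graded with the DMID Pediatric Toxicity Tables (November 2007 version). Patients were followed for 28 days after randomisation.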

RSV = RSV RNA viral load from nasal swabs by qRT-PCR in RSV-infected infants; type: in vivo, respiratory syncytial virus
How it was run: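 Viral load was measured by quantitative real-time RT-PCR on midturbinate nasal swabs, taken over time during 7 days of once-daily oral dosing. After hospital discharge, no samples were taken until the day 7 visit. Results were expressed as median change from baseline.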

Compound: CS(=O)(=O)CCCn1c(Cn2c(=O)n(CC(F)(F)F)c3ccncc32)cc2cc(Cl)ccc21 [JNJ-53718678]
- Eosinophils: Above (treatment-emergent nongraded abnormality) ([1]; Low (cohorts 1a,2a,3a), n=12): 4 (33) no. (%)
- Eosinophils: Below (treatment-emergent nongraded abnormality) ([1]; Low (cohorts 1a,2a,3a), n=12): 0 no. (%)
- Erythrocytes: Above (treatment-emergent nongraded abnormality) ([1]; Low (cohorts 1a,2a,3a), n=12): 1 (8) no. (%)
- Erythrocytes: Below (treatment-emergent nongraded abnormality) ([1]; Low (cohorts 1a,2a,3a), n=12): 0 no. (%)
- Hemoglobin Grade 1 (treatment-emergent worst toxicity grade) ([1]; Low (cohorts 1a,2a,3a), n=12): 1 (8) no. (%)
- Hemoglobin Grade 2 (treatment-emergent worst toxicity grade) ([1]; Low (cohorts 1a,2a,3a), n=12): 0 no. (%)
- Hyperkalemia Grade 1 (treatment-emergent worst toxicity grade) ([1]; Low (cohorts 1a,2a,3a), n=12): 4 (33) no. (%)
- Hyperkalemia Grade 2 (treatment-emergent worst toxicity grade) ([1]; Low (cohorts 1a,2a,3a), n=12): 0 no. (%)
- Hypoglycemia Grade 1 (treatment-emergent worst toxicity grade) ([1]; Low (cohorts 1a,2a,3a), n=12): 0 no. (%)
- Hyponatremia Grade 2 (treatment-emergent worst toxicity grade) ([1]; Low (cohorts 1a,2a,3a), n=12): 1 (8) no. (%)
- Leukocytes: Above (treatment-emergent nongraded abnormality) ([1]; Low (cohorts 1a,2a,3a), n=12): 1 (8) no. (%)
- Lymphocytes: Above (treatment-emergent nongraded abnormality) ([1]; Low (cohorts 1a,2a,3a), n=12): 2 (17) no. (%)
- Lymphocytes: Below (treatment-emergent nongraded abnormality) ([1]; Low (cohorts 1a,2a,3a), n=12): 0 no. (%)
- Eosinophils/leukocytes: Above (treatment-emergent nongraded abnormality) ([1]; Mid (cohorts 1b,2b,3b), n=9): 3 (33) no. (%)
- Eosinophils/leukocytes: Below (treatment-emergent nongraded abnormality) ([1]; Mid (cohorts 1b,2b,3b), n=9): 0 no. (%)
- Lymphocytes/leukocytes: Above (treatment-emergent nongraded abnormality) ([1]; Mid (cohorts 1b,2b,3b), n=9): 3 (33) no. (%)
- Lymphocytes/leukocytes: Below (treatment-emergent nongraded abnormality) ([1]; Mid (cohorts 1b,2b,3b), n=9): 1 (11) no. (%)
- Monocytes/leukocytes: Above (treatment-emergent nongraded abnormality) ([1]; Mid (cohorts 1b,2b,3b), n=9): 3 (33) no. (%)
- Monocytes/leukocytes: Below (treatment-emergent nongraded abnormality) ([1]; Mid (cohorts 1b,2b,3b), n=9): 1 (11) no. (%)
- Neutrophils/leukocytes: Above (treatment-emergent nongraded abnormality) ([1]; Mid (cohorts 1b,2b,3b), n=9): 1 (11) no. (%)
- Neutrophils/leukocytes: Below (treatment-emergent nongraded abnormality) ([1]; Mid (cohorts 1b,2b,3b), n=9): 3 (33) no. (%)
- Eosinophils: Above (treatment-emergent nongraded abnormality) ([1]; Mid (cohorts 1b,2b,3b), n=11): 2 (18) no. (%)
- Eosinophils: Below (treatment-emergent nongraded abnormality) ([1]; Mid (cohorts 1b,2b,3b), n=11): 0 no. (%)
- Lymphocytes: Above (treatment-emergent nongraded abnormality) ([1]; Mid (cohorts 1b,2b,3b), n=11): 2 (18) no. (%)
- Lymphocytes: Below (treatment-emergent nongraded abnormality) ([1]; Mid (cohorts 1b,2b,3b), n=11): 0 no. (%)
- Alkaline phosphatase: Above (treatment-emergent nongraded abnormality) ([1]; Mid (cohorts 1b,2b,3b), n=12): 1 (8) no. (%)
- Alkaline phosphatase: Below (treatment-emergent nongraded abnormality) ([1]; Mid (cohorts 1b,2b,3b), n=12): 2 (17) no. (%)
- Bicarbonate: Above (treatment-emergent nongraded abnormality) ([1]; Mid (cohorts 1b,2b,3b), n=12): 2 (17) no. (%)
- Bicarbonate: Below (treatment-emergent nongraded abnormality) ([1]; Mid (cohorts 1b,2b,3b), n=12): 2 (17) no. (%)
- Chloride: Above (treatment-emergent nongraded abnormality) ([1]; Mid (cohorts 1b,2b,3b), n=12): 2 (17) no. (%)
- Chloride: Below (treatment-emergent nongraded abnormality) ([1]; Mid (cohorts 1b,2b,3b), n=12): 1 (8) no. (%)
- Erythrocytes: Above (treatment-emergent nongraded abnormality) ([1]; Mid (cohorts 1b,2b,3b), n=12): 1 (8) no. (%)
- Erythrocytes: Below (treatment-emergent nongraded abnormality) ([1]; Mid (cohorts 1b,2b,3b), n=12): 2 (17) no. (%)
- Hemoglobin Grade 1 (treatment-emergent worst toxicity grade) ([1]; Mid (cohorts 1b,2b,3b), n=12): 1 (8) no. (%)
- Hemoglobin Grade 2 (treatment-emergent worst toxicity grade) ([1]; Mid (cohorts 1b,2b,3b), n=12): 1 (8) no. (%)
- Hyperkalemia Grade 1 (treatment-emergent worst toxicity grade) ([1]; Mid (cohorts 1b,2b,3b), n=12): 3 (25) no. (%)
- Hyperkalemia Grade 2 (treatment-emergent worst toxicity grade) ([1]; Mid (cohorts 1b,2b,3b), n=12): 1 (8.3) no. (%)
- Hypoglycemia Grade 1 (treatment-emergent worst toxicity grade) ([1]; Mid (cohorts 1b,2b,3b), n=12): 0 no. (%)
- Hyponatremia Grade 2 (treatment-emergent worst toxicity grade) ([1]; Mid (cohorts 1b,2b,3b), n=12): 0 no. (%)
- Leukocytes: Above (treatment-emergent nongraded abnormality) ([1]; Mid (cohorts 1b,2b,3b), n=12): 2 (17) no. (%)
- Urea: Above (treatment-emergent nongraded abnormality) ([1]; Mid (cohorts 1b,2b,3b), n=12): 0 no. (%)
- Urea: Below (treatment-emergent nongraded abnormality) ([1]; Mid (cohorts 1b,2b,3b), n=12): 4 (33) no. (%)
- Urea: Above (treatment-emergent nongraded abnormality) ([1]; Mid-high (cohort 1c), n=3): 0 no. (%)
- Urea: Below (treatment-emergent nongraded abnormality) ([1]; Mid-high (cohort 1c), n=3): 0 no. (%)
- Alkaline phosphatase: Above (treatment-emergent nongraded abnormality) ([1]; Mid-high (cohort 1c), n=4): 0 no. (%)
- Alkaline phosphatase: Below (treatment-emergent nongraded abnormality) ([1]; Mid-high (cohort 1c), n=4): 1 (25) no. (%)
- Bicarbonate: Above (treatment-emergent nongraded abnormality) ([1]; Mid-high (cohort 1c), n=4): 0 no. (%)
- Bicarbonate: Below (treatment-emergent nongraded abnormality) ([1]; Mid-high (cohort 1c), n=4): 1 (25) no. (%)
- Chloride: Above (treatment-emergent nongraded abnormality) ([1]; Mid-high (cohort 1c), n=4): 2 (50) no. (%)
- Chloride: Below (treatment-emergent nongraded abnormality) ([1]; Mid-high (cohort 1c), n=4): 0 no. (%)
- Eosinophils/leukocytes: Above (treatment-emergent nongraded abnormality) ([1]; Mid-high (cohort 1c), n=4): 1 (25) no. (%)
- Eosinophils/leukocytes: Below (treatment-emergent nongraded abnormality) ([1]; Mid-high (cohort 1c), n=4): 1 (25) no. (%)
- Eosinophils: Above (treatment-emergent nongraded abnormality) ([1]; Mid-high (cohort 1c), n=4): 1 (25) no. (%)
- Eosinophils: Below (treatment-emergent nongraded abnormality) ([1]; Mid-high (cohort 1c), n=4): 0 no. (%)
- Erythrocytes: Above (treatment-emergent nongraded abnormality) ([1]; Mid-high (cohort 1c), n=4): 2 (50) no. (%)
- Erythrocytes: Below (treatment-emergent nongraded abnormality) ([1]; Mid-high (cohort 1c), n=4): 0 no. (%)
- Hemoglobin Grade 1 (treatment-emergent worst toxicity grade) ([1]; Mid-high (cohort 1c), n=4): 0 no. (%)
- Hemoglobin Grade 2 (treatment-emergent worst toxicity grade) ([1]; Mid-high (cohort 1c), n=4): 0 no. (%)
- Hyperkalemia Grade 1 (treatment-emergent worst toxicity grade) ([1]; Mid-high (cohort 1c), n=4): 2 (50) no. (%)
- Hyperkalemia Grade 2 (treatment-emergent worst toxicity grade) ([1]; Mid-high (cohort 1c), n=4): 0 no. (%)
- Hypoglycemia Grade 1 (treatment-emergent worst toxicity grade) ([1]; Mid-high (cohort 1c), n=4): 0 no. (%)
- Hyponatremia Grade 2 (treatment-emergent worst toxicity grade) ([1]; Mid-high (cohort 1c), n=4): 1 (25) no. (%)
- Leukocytes: Above (treatment-emergent nongraded abnormality) ([1]; Mid-high (cohort 1c), n=4): 0 no. (%)
- Lymphocytes/leukocytes: Above (treatment-emergent nongraded abnormality) ([1]; Mid-high (cohort 1c), n=4): 0 no. (%)
- Lymphocytes/leukocytes: Below (treatment-emergent nongraded abnormality) ([1]; Mid-high (cohort 1c), n=4): 0 no. (%)
- Lymphocytes: Above (treatment-emergent nongraded abnormality) ([1]; Mid-high (cohort 1c), n=4): 1 (25) no. (%)
- Lymphocytes: Below (treatment-emergent nongraded abnormality) ([1]; Mid-high (cohort 1c), n=4): 0 no. (%)
- Monocytes/leukocytes: Above (treatment-emergent nongraded abnormality) ([1]; Mid-high (cohort 1c), n=4): 0 no. (%)
- Monocytes/leukocytes: Below (treatment-emergent nongraded abnormality) ([1]; Mid-high (cohort 1c), n=4): 0 no. (%)
- Neutrophils/leukocytes: Above (treatment-emergent nongraded abnormality) ([1]; Mid-high (cohort 1c), n=4): 0 no. (%)
- Neutrophils/leukocytes: Below (treatment-emergent nongraded abnormality) ([1]; Mid-high (cohort 1c), n=4): 0 no. (%)
- Dose-response relationship for antiviral effects (RSV; across JNJ-8678 dose levels): no clear dose-response relationship was observed
- Reduction in viral load compared with placebo (RSV; all doses combined): greater reduction in viral load with JNJ-8678 than placebo
- Median RSV viral load change from baseline (RSV; by day 3, all JNJ-8678 doses combined): −1.98 log10 copies/mL
